# According to ChEMBL document CHEMBL2093137, “WHO-TDR NTD Screening”:
# What was measured:
# [1] = test system: Plasmodium falciparum K1; test: WHO-TDR: Malaria; format: functional, organism-based, Homo sapiens; conditions: Erythrocyte
# Summary of the method: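 A diverse library of 10,000 compounds from Life Chemicals, filtered for drug-likeness and reactive groups, was screened against the intra-erythrocytic Plasmodium falciparum K1 strain in human red blood cells. Previously published standard procedures were followed, with a reference drug as positive control. Antiplasmodial potency is given as IC50.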
# [2] = test system: Onchocerca ochengi; test: WHO-TDR: Onchocerciasis; format: functional; design: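 at 12.5 µM on microfilariae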
# Summary of the method: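 Microfilariae of Onchocerca ochengi or Onchocerca lienalis, animal pathogens standing in for the human parasite, were exposed to compounds in a whole-organism screen. The compounds came from a 10,000-compound diverse Life Chemicals library filtered for drug-likeness and reactive groups. Results are expressed as percent inhibition and IC50.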
# [3] = test system: Schistosoma mansoni; test: WHO-TDR: Schistosomiasis; format: functional; design: concentration or dose not given beside the values
# Summary of the method: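 In this whole-organism assay, larval and/or adult worms of Schistosoma mansoni (Puerto Rican strain) were exposed to compounds from a diverse Life Chemicals library of 10,000 members. A reference drug served as positive control. Activity is stated as percent inhibition and IC50.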
# [4] = WHO-TDR: Cytotoxicity; format: toxicity, cell-based; conditions: human, MRC5 cells
# [5] = test system: Trypanosoma cruzi; test: WHO-TDR: Chagas disease; format: functional, organism-based, Homo sapiens; conditions: MRC5
# Summary of the method: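 Following previously published standard procedures, with a reference drug as positive control, a whole-organism assay was run on Trypanosoma cruzi Tulahuen CL2 beta-galactosidase strain amastigotes inside MRC-5SV2 human lung fibroblast host cells. The 10,000 compounds tested formed a diverse Life Chemicals library filtered for drug-likeness and reactive groups. Results are expressed as IC50 for antiparasitic potency.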
# [6] = test system: Leishmania infantum; test: WHO-TDR: Leishmaniasis; format: functional, organism-based, Mus musculus; conditions: Macrophage
# Summary of the method: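 A diverse library of 10,000 compounds from Life Chemicals, filtered for drug-likeness and reactive groups, was screened against whole organisms. The targets were intracellular amastigotes of Leishmania infantum MHOM/MA(BE)/67 growing in murine peritoneal macrophages. Previously published standard procedures were followed, with a reference drug as positive control. Antiparasitic potency is given as IC50.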
# [7] = test system: Trypanosoma brucei brucei; test: WHO-TDR: Human African Trypanosomiasis (HAT); format: functional, organism-based; conditions: Squib-427
# Summary of the method: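 A diverse library of 10,000 compounds from Life Chemicals, filtered for drug-likeness and reactive groups, was screened against bloodstream forms of Trypanosoma brucei Squib 427 strain in a whole-organism assay. Previously published standard procedures were followed, with reference drugs serving as positive controls. Antiparasitic potency is given as IC50.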
# [8] = test system: Brugia malayi; test: WHO-TDR: Lymphatic Filariasis; format: functional; design: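 tested at 10 µM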
# Summary of the method: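 In a whole-organism assay, Brugia malayi microfilariae were screened against a diverse Life Chemicals library that had been filtered for drug-likeness and reactive groups. That library comprised 10,000 compounds. Activity is expressed as percent inhibition and as IC50.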
IC50 [1] [µg/mL],IC50 [6] [µg/mL],IC50 [7] [µg/mL],Structure (SMILES),% Inhibition [2] [%],% Inhibition [3] [%],IC50 [4] [µg/mL],IC50 [5] [µg/mL],% Inhibition [8] [%]
> 12.7,> 12.7,> 12.7,O=C(NCCc1ccc(Cl)cc1)c1csc(NS(=O)(=O)c2ccccc2)n1,100,0,> 12.7,> 12.7,20
> 11.1,> 11.1,> 11.1,O=C(Cc1csc(NC(=O)c2ccc[nH]c2=O)n1)NCc1ccncc1,0,100,> 11.1,> 11.1,20
> 11.6,> 11.6,> 11.6,CC(C)(C)n1ncc2c(=O)n(CCC(=O)NCc3ccccc3Cl)cnc21,0,100,> 11.6,> 11.6,20
> 11.5,> 11.5,> 11.5,CC(C)(C)n1ncc2c(=O)n(CCC(=O)Nc3ccc4c(c3)OCO4)cnc21,0,100,> 11.5,> 11.5,20
> 11,3.56,> 11,O=C(CCn1cnc2c(cnn2-c2ccccc2)c1=O)Nc1nccs1,0,100,> 11,> 11,20

# The remaining lines, values behind:
Structure (SMILES),IC50 [1] [µg/mL],IC50 [6] [µg/mL],IC50 [7] [µg/mL],% Inhibition [2] [%],% Inhibition [3] [%],IC50 [4] [µg/mL],IC50 [5] [µg/mL],% Inhibition [8] [%]
Cc1cc(C(=O)Nc2nc(-c3cc4ccccc4o3)cs2)on1,> 9.76,3.16,> 9.76,100,0,> 9.76,> 9.76,20
COc1nn(C)cc1-c1nnc(SCC(=O)N2CCC(Cc3ccccc3)CC2)n1C,3.65,4.28,0.428,100,0,5.88,3.01,0
Cc1ccccc1OCC(=O)NCCS(=O)(=O)N1CCN(Cc2ccccc2)CC1,> 14,> 14,> 14,100,83.3,> 14,> 14,20
O=C(Cc1ccc(Cl)cc1)NCCS(=O)(=O)N1CCN(Cc2ccccc2)CC1,> 14.2,> 14.2,> 14.2,100,0,> 14.2,> 14.2,20
O=C(Nc1ccc(OC(F)(F)F)cc1)c1csc(NS(=O)(=O)c2cccs2)n1,> 13.5,> 13.5,> 13.5,100,0,> 13.5,> 13.5,20
CC1Cc2ccccc2N1C(=O)Cc1csc(NC(=O)c2ccc[nH]c2=O)n1 (configuration not stated),> 11.8,> 11.8,> 11.8,50,100,> 11.8,> 11.8,20
O=C(Cc1csc(NC(=O)c2ccc[nH]c2=O)n1)Nc1ccc(Cl)cc1,> 11.7,0.378,> 11.7,0,0,> 11.7,> 11.7,20
O=C(Cc1csc(NC(=O)c2ccc[nH]c2=O)n1)Nc1ccc2c(c1)OCCO2,> 12.4,> 12.4,> 12.4,0,100,> 12.4,> 12.4,20
O=C(Cc1csc(NC(=O)c2ccc(=O)[nH]c2)n1)NCc1cccs1,> 11.2,> 11.2,> 11.2,0,100,> 11.2,> 11.2,20
